Measurements taken from PMC10809330 (RSC Medicinal Chemistry, 2023).

Legend:
[1] = test system: phosphorylated TAK1 (S412); assay: pTAK1; assay type: cell-based, murine; settings: MPC-11 cells, 0.1 or 0.5 μM, 48 h, western blot
Method in brief: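 MPC-11 cells were seeded at 0.5–1 × 10^6, left 24 h, then treated with test compound at 0.1 or 0.5 μM or DMSO for 48 h. Cells were lysed in RIPA (pH 7.4) with protease inhibitors and 1 mM PMSF, and protein was measured by BCA. Lysates were run on 10% SDS-PAGE and blotted to PVDF. Blots were probed overnight at 4 °C for pTAK1, TAK1 and β-actin, then with HRP secondaries for 2 h at 24 °C. Detection was by chemiluminescence, with bands quantified relative to actin.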

TAK1 = target: T1, TAK1 (Homo sapiens, UniProt O43318); assay: TAK1 ADP-Glo kinase assay; assay type: biochemical; settings: for TAK1 kinase inhibition: compound 500 nM
T1 sequence (O43318 1-303 limits assumed): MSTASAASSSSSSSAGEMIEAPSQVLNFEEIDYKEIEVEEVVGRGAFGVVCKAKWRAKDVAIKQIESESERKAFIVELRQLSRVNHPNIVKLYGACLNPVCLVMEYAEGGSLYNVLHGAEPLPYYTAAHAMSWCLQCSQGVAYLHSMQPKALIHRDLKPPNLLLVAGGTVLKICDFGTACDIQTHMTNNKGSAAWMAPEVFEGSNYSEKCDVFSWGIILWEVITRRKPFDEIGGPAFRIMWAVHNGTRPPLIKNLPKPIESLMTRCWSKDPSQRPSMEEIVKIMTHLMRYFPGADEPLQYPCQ
Method in brief: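 Tiered TAK1 screen using the ADP-Glo kinase assay. Test compounds were first tested at 500 nM. Those exceeding 50% enzyme inhibition were retested at 100 nM, then at 20 nM. Values are means of triplicates with SD.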

kinase anti-targets = assay: KinomeScan profiling, kinase anti-targets; assay type: binding; settings: Eurofins KinomeScan; KIT, ZAP70, JAK2, RET, KDR, PDGFR, FGFR, EGFR, BRAF, AKT, AURKA or B
PKAC alpha = PKAC alpha (Homo sapiens, UniProt P17612); assay: KinomeScan PKAC alpha; assay type: binding; settings: in words
MPC-11 cells = assay: Cell viability assay; assay type: cell-based, murine; settings: compound 200 nM
Method in brief: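 MPC-11 cells were grown in DMEM with 10% FBS at 37 °C under 5% CO2 and kept below 10 passages. Cells were seeded at 4–5 × 10^3 per well, left 24 h, then exposed to test compound (screened at 1 and 0.2 μM) for 72 h. CellTiter-Blue was added for 3 h and fluorescence read at 560/590 nm. Runs were in triplicate, normalised to DMSO-treated cells.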

Row | TAK1 kinase inhibition (TAK1) | Structure (SMILES) | further results
1 | negligible kinase inhibition | C[C@@H]1CN(c2ccc3ncc(-c4ccccc4)n3n2)C[C@H](C)O1 [Compound 5, (2S,6R)-2,6-Dimethyl-4-(3-phenylimidazo[1,2-b]pyridazin-6-yl)morpholine] | 
2 | moderate kinase inhibition | C[C@@H]1CN(c2ccc3ncc(-c4ccc(C#N)cc4)n3n2)C[C@H](C)O1 [Compound 6, 4-(6-((2S,6R)-2,6-Dimethylmorpholino)imidazo[1,2-b]pyridazin-3-yl)benzonitrile] | 
3 | moderate kinase inhibition | C[C@@H]1CN(c2ccc3ncc(-c4cccc(S(C)(=O)=O)c4)n3n2)C[C@H](C)O1 [Compound 8, (2S,6R)-2,6-Dimethyl-4-(3-(3-(methylsulfonyl)phenyl)imidazo[1,2-b]pyridazin-6-yl)morpholine] | 
4 | moderate kinase inhibition | C[C@@H]1CN(c2ccc3ncc(-c4ccc(F)cc4)n3n2)C[C@H](C)O1 [Compound 9, (2S,6R)-4-(3-(4-Fluorophenyl)imidazo[1,2-b]pyridazin-6-yl)-2,6-dimethylmorpholine] | 
5 | moderate kinase inhibition | C[C@@H]1CN(c2ccc3ncc(-c4ccncc4)n3n2)C[C@H](C)O1 [Compound 17, (2S,6R)-2,6-Dimethyl-4-(3-(pyridin-4-yl)imidazo[1,2-b]pyridazin-6-yl)morpholine] | 
6 | negligible kinase inhibition | C[C@@H]1CN(c2ccc3ncc(-c4cccnc4)n3n2)C[C@H](C)O1 [Compound 18, (2S,6R)-2,6-Dimethyl-4-(3-(pyridin-3-yl)imidazo[1,2-b]pyridazin-6-yl)morpholine] | 
7 | negligible kinase inhibition | C[C@@H]1CN(c2ccc3ncc(-c4cccc(C#N)c4)n3n2)C[C@H](C)O1 [Compound 19, 3-(6-((2S,6R)-2,6-Dimethylmorpholino)imidazo[1,2-b]pyridazin-3-yl)benzonitrile] | 

Further lines, the molecule ahead of its results:

Row | Structure (SMILES) | TAK1 kinase inhibition (TAK1) | further results
8 | Cc1n[nH]c2ccc(-c3cnc4ccc(N5C[C@@H](C)O[C@@H](C)C5)nn34)cc12 [Compound 3, (2S,6R)-2,6-Dimethyl-4-(3-(3-methyl-1H-indazol-5-yl)imidazo[1,2-b]pyridazin-6-yl)morpholine] |  | levels of phosphorylated TAK1 (S412) compared to DMSO control [1]: successful in reducing levels of phosphorylated TAK1 (S412)
9 | C[C@@H]1CN(c2ccc3ncc(-c4ccc(C(F)(F)F)cc4)n3n2)C[C@H](C)O1 [Compound 7, (2S,6R)-2,6-Dimethyl-4-(3-(4-(trifluoromethyl)phenyl)imidazo[1,2-b]pyridazin-6-yl)morpholine] | moderate kinase inhibition | 
10 | C[C@@H]1CN(c2ccc3ncc(-c4ccc(OC(F)(F)F)cc4)n3n2)C[C@H](C)O1 [Compound 11, (2S,6R)-2,6-Dimethyl-4-(3-(4-(trifluoromethoxy)phenyl)imidazo[1,2-b]pyridazin-6-yl)morpholine] | negligible kinase inhibition | 
11 | C[C@@H]1CN(c2ccc3ncc(-c4ccc(C(N)=O)cc4)n3n2)C[C@H](C)O1 [Compound 12, 4-(6-((2S,6R)-2,6-Dimethylmorpholino)imidazo[1,2-b]pyridazin-3-yl)benzamide] |  | inhibition of TAK1 (TAK1; compound 100 nM): decrease in TAK1 kinase inhibition compared to the previous screening
12 | CNC(=O)c1ccc(-c2cnc3ccc(N4C[C@@H](C)O[C@@H](C)C4)nn23)cc1 [Compound 13, 4-(6-((2S,6R)-2,6-dimethylmorpholino)imidazo[1,2-b]pyridazin-3-yl)-N-methylbenzamide] | moderate kinase inhibition | 
13 | C[C@@H]1CN(c2ccc3ncc(-c4ccc(CC#N)cc4)n3n2)C[C@H](C)O1 [Compound 14, 2-(4-(6-((2S,6R)-2,6-Dimethylmorpholino)imidazo[1,2-b]pyridazin-3-yl)phenyl)acetonitrile] | moderate kinase inhibition | 
14 | C[C@@H]1CN(c2ccc3ncc(-c4ccc(F)c(C#N)c4)n3n2)C[C@H](C)O1 [Compound 16, 5-(6-((2S,6R)-2,6-Dimethylmorpholino)imidazo[1,2-b]pyridazin-3-yl)-2-fluorobenzonitrile] | moderate kinase inhibition | 
15 | C[C@@H]1CN(c2ccc3ncc(-c4ccc5cn[nH]c5c4)n3n2)C[C@H](C)O1 [Compound 21, (2S,6R)-4-(3-(1H-Indazol-6-yl)imidazo[1,2-b]pyridazin-6-yl)-2,6-dimethylmorpholine] |  | inhibition at 0.5 µM (TAK1; read-out: TAK1 kinase inhibition, compound 500 nM): < 50%
16 | C[C@@H]1CN(c2ccc3ncc(-c4ccc5[nH]nc(C6CC6)c5c4)n3n2)C[C@H](C)O1 [Compound 26, (2S,6R)-4-(3-(3-Cyclopropyl-1H-indazol-5-yl)imidazo[1,2-b]pyridazin-6-yl)-2,6-dimethylmorpholine] |  | levels of phosphorylated TAK1 (S412) compared to DMSO control [1]: successful in reducing levels of phosphorylated TAK1 (S412); inhibition of kinase anti-targets (kinase anti-targets): minimal inhibition; affinity for PKAC alpha (PKAC alpha): low affinity
17 | Cc1n[nH]c2ccc(-c3cnc4ccc(N5CCO[C@@H](C)C5)nn34)cc12 [Compound 33, (S)-2-Methyl-4-(3-(3-methyl-1H-indazol-5-yl)imidazo[1,2-b]pyridazin-6-yl)morpholine] |  | inhibition of MPC-11 (MPC-11 cells): inactive
18 | CCCn1/c(=N/C(=O)c2cccc(C(N)=O)c2)[nH]c2ccccc21 [Takinib, reference compound] |  | levels of phosphorylated TAK1 (S412) compared to DMSO control [1]: did not show a significant difference
